Here are results for 3 compounds from ChEMBL document CHEMBL1127799, “Derivatives of a novel cyclopeptolide. 1. Synthesis, antifungal activity, and structure-activity relationships” (1994).

In general, MIC refers to the smallest concentration in the dilution series that meets the test's criterion for growth inhibition.

≈ marks a conversion by molar mass, not a printed value.

What all share (assay type): functional
In experiment [1] the test system is Meyerozyma guilliermondii. Kind of experiment: Tested for minimum inhibitory concentration against Candida guilliermondii 80 at pH of 4.5. The procedure, abridged: (§1)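 Broth microdilution in malt extract broth, initial pH 4.5 or 6.5, with 1×10^3 CFU per 0.2 mL well of thawed stored cultures. Compound stocks were made in 5% DMSO/0.2% Tween 80 and diluted to final 0.05–100 μg/mL. Plates were incubated 48 h at 30 °C and read macroscopically. MIC was the lowest concentration with no detectable growth. Vehicle-only wells served as controls.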

For experiment [2], the system named is Candida tropicalis. Kind of experiment: Tested for minimum inhibitory concentration against Candida tropicalis 43 at pH of 4.5. The procedure, abridged: as §1
The subject of experiment [3] is Meyerozyma guilliermondii. Kind of experiment: Tested for minimum inhibitory concentration against Candida guilliermondii 80 at pH of 6.5. The procedure, abridged: as §1
The subject of experiment [4] is Candida albicans. Kind of experiment: Tested for minimum inhibitory concentration against Candida albicans 124 at pH of 4.5. Put shortly:
as §1

For experiment [5], the system named is Pichia kudriavzevii. Kind of experiment: Tested for minimum inhibitory concentration against Candida krusei 132 at pH of 4.5. The procedure, abridged:
as §1

The subject of experiment [6] is Pichia kudriavzevii. Kind of experiment: Tested for minimum inhibitory concentration against Candida krusei 132 at pH of 6.5. Put shortly:
as §1

Experiment [7] relates to Candida albicans. Kind of experiment: Tested for minimum inhibitory concentration against Candida albicans 124 at pH of 6.5. Put shortly:
as §1

Experiment [8] relates to Candida tropicalis. Kind of experiment: Tested for minimum inhibitory concentration against Candida tropicalis 43 at pH of 6.5. Put shortly:
as §1

The test system of experiment [9] is Candida albicans. Kind of experiment: Tested for minimum inhibitory concentration against Candida albicans 4 (Candida albicans) at pH 6.5. The procedure, abridged: (§2)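 Broth microdilution in malt extract broth, initial pH 6.5, 1×10^3 CFU per 0.2 mL well, from liquid-nitrogen-stored Sabouraud cultures. Compound from 0.08% stock in 5% DMSO/0.2% Tween 80, final 0.05–100 μg/mL. Visual reading after 48 h at 30 °C. MIC = lowest concentration with no detectable growth. Vehicle-only negative controls.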

Experiment [10] has as its system Candida albicans. Kind of experiment: Tested for minimum inhibitory concentration against Candida albicans 124 (Candida albicans) at pH 6.5. Put shortly: as §2
The test system of experiment [11] is Candida albicans. Kind of experiment: Tested for minimum inhibitory concentration against Candida albicans 88 (Candida albicans) at pH 6.5. Put shortly: as §2
For experiment [12], the species on record is Mus musculus. Kind of experiment: Tested for efficacy of compound in experimental vaginal candidosis (mouse) after oral treatment at dosage of 4 x150 mg kg e-1. The procedure, abridged:
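Vaginal candidiasis in hormonally conditioned female NMRI mice (18–20 g), 10 per group, inoculated intravaginally with 50 μL Sabouraud's glucose broth containing 3.5×10^4 CFU C. albicans no. 124. Dosed four times per gavage, 2 h before and 2, 18 and 24 h after infection. Vaginal swabs plated on Sabouraud's glucose agar with streptomycin (0.1 mg/mL), 48 h at 37 °C. Cure = failed reisolation.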

The subject of experiment [13] is Candida albicans. Kind of experiment: Tested for minimum subinhibitory concentration against Candida albicans 4 (Candida albicans) at pH 6.5. The procedure, abridged:
(§3)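 Malt extract broth microdilution, initial pH 6.5, inoculum 1×10^3 CFU per 0.2 mL well. Compound diluted from 0.08% stock (5% DMSO/0.2% Tween 80) to final 0.05–100 μg/mL. Macroscopic reading after 48 h, 30 °C. MSIC = lowest concentration giving visible growth inhibition in at least two of three triplicates. Vehicle-only negative controls.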

Experiment [14] is filed under the species Rattus norvegicus. Kind of experiment: Tested for efficacy of compound in experimental vaginal candidosis (rat) after oral treatment at dosage of 2x 300 mg kg e-1. Put shortly:
(§4)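 Hormonally conditioned female Wistar rats (~150 g), 10 per group, given intravaginal C. albicans no. 124, 3.5×10^4 CFU in 50 μL Sabouraud's glucose broth. Oral dosing twice, 2 h before and 18 h after infection. Vaginal swabs plated on Sabouraud's glucose agar with streptomycin (0.1 mg/mL), 48 h at 37 °C. Cured when C. albicans not reisolated.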

Experiment [15] deals with Candida albicans. Kind of experiment: Tested for minimum subinhibitory concentration against Candida albicans 9 (Candida albicans) at pH 6.5. Put shortly: as §3
The test system of experiment [16] is Candida albicans. Kind of experiment: Tested for minimum inhibitory concentration against Candida albicans 9 (Candida albicans) at pH 6.5. The procedure, abridged:
as §2

Experiment [17] concerns Pichia kudriavzevii. Kind of experiment: Tested for minimum inhibitory concentration against Candida krusei 132 (C.k) at pH 6.5. Put shortly:
as §2

The subject of experiment [18] is Candida albicans. Kind of experiment: Tested for minimum subinhibitory concentration against Candida albicans 3 (Candida albicans) at pH 6.5. Put shortly:
as §3

Experiment [19] deals with Meyerozyma guilliermondii. Kind of experiment: Tested for minimum subinhibitory concentration against Candida guilliermondii 80 (C.g) at pH 6.5. Put shortly:
as §3

Experiment [20] relates to Candida albicans. Kind of experiment: Tested for minimum subinhibitory concentration against Candida albicans 124 (Candida albicans) at pH 6.5. Put shortly: as §3
The species entered for experiment [21] is Rattus norvegicus. Kind of experiment: Tested for efficacy of compound in experimental vaginal candidosis (rat) after tropical treatment at dosage of 9x 0.1% drug concentration. The procedure, abridged: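 Female Wistar rats (~150 g, hormonally conditioned, 10 per group) infected intravaginally with 3.5×10^4 CFU C. albicans no. 124 in 50 μL broth. Intravaginal gel, 0.2 mL, from 2 h post-inoculation, twice daily for 4 days (nine applications). Swabs plated one day after last treatment on Sabouraud's glucose agar with streptomycin, 48 h at 37 °C. Cure = no reisolation.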

The subject of experiment [22] is Candida albicans. Kind of experiment: Tested for minimum inhibitory concentration against Candida albicans 26 (Candida albicans) at pH 6.5. Put shortly:
as §2

The subject of experiment [23] is Pichia kudriavzevii. Kind of experiment: Tested for minimum subinhibitory concentration against Candida krusei 132 (C.k) at pH 6.5. Put shortly:
as §3

Experiment [24] deals with Candida albicans. Kind of experiment: Tested for minimum subinhibitory concentration against Candida albicans 88 (Candida albicans) at pH 6.5. The procedure, abridged: as §3
The test system of experiment [25] is Candida albicans. Kind of experiment: Tested for minimum subinhibitory concentration against Candida albicans 90 (Candida albicans) at pH 6.5. The procedure, abridged: as §3
The species named for experiment [26] is Rattus norvegicus. Kind of experiment: Tested for efficacy of compound in experimental vaginal candidosis (rat) after oral treatment at dosage of 2x 150 mg kg e-1. The procedure, abridged: as §4
Experiment [27] has as its system Meyerozyma guilliermondii. Kind of experiment: Tested for minimum inhibitory concentration against Candida guilliermondii 80 (C.g) at pH 6.5. The procedure, abridged: as §2
Experiment [28] concerns Candida albicans. Kind of experiment: Tested for minimum inhibitory concentration against Candida albicans 90 (Candida albicans) at pH 6.5. The procedure, abridged:
as §2

Experiment [29] has as its system Candida tropicalis. Kind of experiment: Tested for minimum inhibitory concentration against Candida tropicalis 43 (C.t) at pH 6.5. The procedure, abridged:
as §2

The species entered for experiment [30] is Mus musculus. Kind of experiment: Tested for efficacy of compound in experimental systemic candidosis (mouse) after oral treatment at dosage of 8 *200 mg kg e-1. Put shortly:
(§5)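 Systemic candidiasis: female NMRI mice (18–20 g), 10 per group, infected by intravenous injection of 10⁶ CFU C. albicans no. 124 via lateral tail vein. Oral dosing twice daily on 4 consecutive days, starting 2 h before inoculation. Efficacy taken as survival rate up to day 9 after infection.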

For experiment [31], the system named is Candida tropicalis. Kind of experiment: Tested for minimum subinhibitory concentration against Candida tropicalis 43 (C.t) at pH 6.5. The procedure, abridged: as §3
Experiment [32] relates to Candida albicans. Kind of experiment: Tested for minimum subinhibitory concentration against Candida albicans 26 (Candida albicans) at pH 6.5. The procedure, abridged:
as §3

For experiment [33], the system named is Candida albicans. Kind of experiment: Tested for minimum inhibitory concentration against Candida albicans 3 (Candida albicans) at pH 6.5. Put shortly:
as §2

The species entered for experiment [34] is Mus musculus. Kind of experiment: Tested for efficacy of compound in experimental systemic candidosis (mouse) after oral treatment at dosage of 8 *100 mg kg e-1. Put shortly: as §5
The subject of experiment [35] is Candida albicans. Kind of experiment: Tested for minimum inhibitory concentration against Candida albicans 124 (Candida albicans) at pH of 4.5. Put shortly: as §1
Experiment [36] relates to Candida tropicalis. Kind of experiment: Tested for minimum inhibitory concentration against Candida tropicalis 43 (C.t) at pH of 6.5. Put shortly: as §1
The subject of experiment [37] is Pichia kudriavzevii. Kind of experiment: Tested for minimum inhibitory concentration against Candida krusei 132 (C.k) at pH of 6.5. Put shortly: as §1
Experiment [38] relates to Candida albicans. Kind of experiment: Tested for minimum inhibitory concentration against Candida albicans 124 (Candida albicans) at pH of 6.5. Put shortly: as §1
Experiment [39] relates to Meyerozyma guilliermondii. Kind of experiment: Tested for minimum inhibitory concentration against Candida guilliermondii 80 (C.g) at pH of 6.5. Put shortly: as §1
The subject of experiment [40] is Pichia kudriavzevii. Kind of experiment: Tested for minimum inhibitory concentration against Candida krusei 132 (C.k) at pH of 4.5. The procedure, abridged: as §1
For experiment [41], the system named is Meyerozyma guilliermondii. Kind of experiment: Tested for minimum inhibitory concentration against Candida guilliermondii 80 (C.g) at pH of 4.5. Put shortly:
as §1

In experiment [42] the test system is Candida tropicalis. Kind of experiment: Tested for minimum inhibitory concentration against Candida tropicalis 43 (C.t) at pH of 4.5. Put shortly: as §1

On to `CC[C@@H](C)[C@H]1C(=O)NCC(=O)N(C)[C@@H](C(C)C)C(=O)N[C@@H](Cc2ccc(OC/C=C(\C)CCC=C(C)C)cc2)C(=O)O[C@H](C)C(=O)N2CCCC[C@H]2C(=O)N(C)[C@@H](C(C)C)C(=O)N[C@@H](C(C)C)C(=O)N(C)[C@@H](CC(=O)O)C(=O)N(C)[C@@H]([C@@H](C)CC)C(=O)N1C`, for which the MIC (in experiment [1]; in the experiment on Candida tropicalis [2]; in [3]; with Candida albicans [4]; in the experiment with Pichia kudriavzevii [5]; against Pichia kudriavzevii [6]) was over 100 µg/mL in each case. The minimum inhibitory concentration (MIC) in the experiment with Candida albicans [7] and with Candida tropicalis [8] was over 100 µg/mL throughout.
On to `CC(=O)N1CCN(c2ccc(OC[C@H]3CO[C@](Cn4ccnc4)(c4ccc(Cl)cc4Cl)O3)cc2)CC1` [KETOCONAZOLE], for which the minimal inhibitory concentration (MIC) with Candida albicans [9] is over 100 µg/mL; with Candida albicans [10], over 100 µg/mL; against Candida albicans [11] it was over 100 µg/mL; in the experiment on Candida albicans [16], 100 µg/mL (≈ 188 µM); with Pichia kudriavzevii [17], over 100 µg/mL; against Candida albicans [22], over 100 µg/mL. Moreover, the MIC in experiment [27] is over 100 µg/mL; in the experiment on Candida albicans [28] it was over 100 µg/mL; against Candida tropicalis [29], over 100 µg/mL; against Candida albicans [33] it was 100 µg/mL (≈ 188 µM). For the same compound, the Efficacy in the experiment listed under Mus musculus [12] is on record as 100%; in the experiment listed under Rattus norvegicus [14], 100%; in the experiment filed under Rattus norvegicus [21], 73%; in the experiment filed under Rattus norvegicus [26], 100%; in the experiment listed under Mus musculus [30], 100%; in the experiment filed under Mus musculus [34], 100%. Besides, the MSIC was under 0.05 µg/mL in the experiment on Candida albicans [13]; under 0.05 µg/mL in the experiment on Candida albicans [15]; 0.19 µg/mL in the experiment on Candida albicans [18]; 0.19 µg/mL in [19]; 0.19 µg/mL in the experiment on Candida albicans [20]; 0.78 µg/mL in the experiment with Pichia kudriavzevii [23]. Moreover, the MSIC in the experiment on Candida albicans [24] was under 0.05 µg/mL; with Candida albicans [25], 0.39 µg/mL; in the experiment with Candida tropicalis [31] it was 6.25 µg/mL; with Candida albicans [32], under 0.05 µg/mL.
In the case of `CC[C@@H](C)[C@H]1C(=O)NCC(=O)N(C)[C@@H](C(C)C)C(=O)N[C@@H](Cc2ccc(OCC(=O)O)cc2)C(=O)O[C@H](C)C(=O)N2CCCC[C@H]2C(=O)N(C)[C@@H](C(C)C)C(=O)N[C@@H](C(C)C)C(=O)N(C)[C@@H](CC(=O)O)C(=O)N(C)[C@@H]([C@@H](C)CC)C(=O)N1C`, the MIC in the experiment on Candida albicans [35] was 12.5 µg/mL (≈ 10.7 µM); in the experiment with Candida tropicalis [36], over 100 µg/mL; in the experiment with Pichia kudriavzevii [37] it was over 100 µg/mL; against Candida albicans [38], 100 µg/mL (≈ 85.4 µM); in [39] it was over 100 µg/mL; in the experiment on Pichia kudriavzevii [40], over 100 µg/mL. The MIC (in experiment [41]; against Candida tropicalis [42]) was 25 µg/mL (≈ 21.4 µM) in each case.
